Results taken from article PMC3834432 (Toxicological Research, 2012).

Assay: Micro-SPECT/CT imaging
Type: in vivo
Conditions: normal female ICR mice; 37 MBq i.v.; SPECT image at 30 min post injection
Outline: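 Female ICR mice, obtained at 7 weeks old from a specific pathogen-free colony, were held three weeks for quarantine and adaptation. Housing was 23 ± 2 °C, 50 ± 5% humidity, 12 h light/dark, with diet and water ad libitum. Under 2% isoflurane, lying prone, mice were imaged on a small-animal SPECT/CT with a single-pinhole high-sensitivity mouse collimator.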

| Substance | Blood clearance (SPECT image, words) | Excretion / clearance from the body (SPECT image, words) |
| --- | --- | --- |
| Gly-Gly- Gly-Gly-Gly [^99mTc-tricarbonyl-Gly(5)] | fast blood clearance | – |
| Gly-Gly-Gly [^99mTc-tricarbonyl-Gly(3)] | fast blood clearances | good clearance property in vivo |
